Values joined by “and” are separate entries in the source; they are usually repeats but may differ in a detail not shown here. Equal values may be shown once. Read-outs that look alike come from different tables or passages of the source.
Assays:
[1] = monkeys; administration for 10 days; effects reversible; cited from earlier work
[2] = rats; administration for 10 days; effects reversible; cited from earlier work
[3] = Dose-response curves of nutlin enantiomers; conditions: nutlin3a vs nutlin3b; data not shown
[4] = Nutlin3a concentrations in normal brain and intracranial tumor tissue; type: in vivo, NSG mice; conditions: 100 mg/kg nutlin3a; 4 hours
Summary of the method: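 NSG mice carried GBM10, GBM43 or SK28 melanoma cells implanted stereotactically in the right cerebral hemisphere. At 21 days post-implantation, mice received 100 mg/kg nutlin3a orally; tumor-free mice were dosed likewise. After 4 h, plasma and brains were collected and the tumor area was excised. Samples were frozen at −80°C, extracted by liquid-liquid extraction, and assayed by HPLC-MS/MS. Each point is one mouse.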

GBM10 cells [5] = test: Matrigel invasion assay; type: cell-based, human; conditions: 25 μM TMZ, 10 μM nutlin3a; 8 hours
U87-MG cells [6] = test: Apoptosis assay; type: cell-based, human; conditions: 25 μM TMZ, 1.25 or 5 μM nutlin3a; Day 5 posttreatment
Summary of the method: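 U87-MG cells were treated with vehicle, 25 μM TMZ, 1.25 or 5 μM nutlin3a (DMSO stock diluted in medium), or TMZ/nutlin3a combinations. TMZ was dissolved in PBS or medium and used immediately. On Day 5 post-treatment, cells were stained with Annexin V-FITC and 7-AAD. Early apoptotic and late apoptotic/necrotic fractions were quantified by flow cytometry.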

GBM10 flank tumors = test: Western blot analysis of GBM10 flank tumor lysates; type: in vivo, NSG mice; conditions: 66 mg/kg TMZ, 100 mg/kg nutlin3a, 3 consecutive days; for MDM2 and p53 levels in tumors: 2 hours after last dose
Summary of the method: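 NSG mice received 5 × 10^6 GBM10 cells in the right flank. At approximately 200 mm3, mice were dosed orally for 3 consecutive days with vehicle, 66 mg/kg TMZ, 100 mg/kg nutlin3a (methylcellulose/Tween 80), or the combination. Tumors were harvested 2 h after the last dose. Lysates were made in RIPA buffer with protease/phosphatase inhibitors, run on 4–20% SDS-PAGE, and transferred to nitrocellulose. Detection was by HRP-chemiluminescence, with densitometry normalized to loading control.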

[7] = murine bone marrow; cited from earlier work
U87-MG cells [8] = test: Western blot analysis of target proteins and cell cycle markers; type: cell-based, human
Summary of the method: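 U87-MG cells were treated with vehicle, 25 μM TMZ, 5 μM nutlin3a, or the combination for 24 h or 72 h. RIPA lysates were resolved on 4–20% SDS-PAGE and transferred to nitrocellulose. Primary antibodies were used at 1:1000 and HRP secondaries at 1:5000, with chemiluminescent film detection. Densitometry was normalized to loading control and expressed relative to vehicle. Six independent experiments at 24 h; two at 72 h.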

GBM10 cells [9] = test: Wound-healing assay; type: cell-based, human; conditions: 25 μM TMZ, 10 μM nutlin3a; 12 hours
Summary of the method: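 GBM10 monolayers at 80–90% confluence were scratched with a pipette tip. Debris was washed off with medium, cells were rinsed in serum-free DMEM, and the gap was photographed at hour 0. Cells were then cultured in DMEM with 10% FBS containing vehicle, 25 μM TMZ, 10 μM nutlin3a, or the combination for 12 h. The marked gap was imaged every 2 h and its width measured. Three repeats.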

[10] = tested on: GBM10 intracranial tumors; test: Survival in orthotopic intracranial GBM10 xenograft model; type: in vivo, NSG mice
GBM10 cells [11] = test: Western blot analysis of target proteins and cell cycle markers; type: cell-based, human
Summary of the method: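 Cultured GBM10 cells were treated with vehicle, 25 μM TMZ, 10 μM nutlin3a, or the combination for 72 h (cell-cycle markers). A second set received 200 μM TMZ plus 2 μM nutlin3a for 24, 48 or 72 h. RIPA lysates were run on 4–20% SDS-PAGE and transferred to nitrocellulose. Primary antibodies were used at 1:1000 and HRP secondaries at 1:5000, with chemiluminescent detection. Densitometry was normalized to loading control relative to vehicle (24 h: 3 independent experiments).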

[12] = Pharmacokinetic analysis of nutlin3 in NSG mice; type: in vivo
Summary of the method: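 Racemic nutlin3 was given orally to NSG mice. Plasma was collected, flash-frozen and kept at −80°C. Drug was recovered by liquid-liquid extraction and quantified by HPLC-MS/MS (API 4000) to derive pharmacokinetic parameters.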

[13] = Nutlin3 concentration in U87-MG flank xenografts; type: in vivo, NSG mice; conditions: 4 hours postadministration
Summary of the method: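 Tumors from NSG mice bearing U87-MG flank xenografts were collected 4 h after oral nutlin3 dosing. A vehicle-treated tumor served as background control. Samples were flash-frozen and stored at −80°C. Nutlin3 was recovered by liquid-liquid extraction and quantified by HPLC-MS/MS (API 4000), with caylin as internal standard. Two tumor samples were analyzed.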

U87-MG flank xenografts = test: Efficacy in ectopic U87-MG flank xenografts; type: in vivo, NSG mice; conditions: 5 mg/kg TMZ, 100 mg/kg nutlin3; 2 treatment cycles
Summary of the method: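 NSG mice received 4 × 10^6 U87-MG cells in the right flank. At approximately 150 mm3, tumor-bearing mice were randomized into cohorts of 6–8. Dosing was oral: vehicle, 5 mg/kg TMZ, 100 mg/kg racemic nutlin3, or the combination, for 2 treatment cycles. Caliper measurements were taken twice weekly, and volume = (α2 × β)/2 (α shorter, β longer dimension). Data are mean ± SEM.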

[14] = type: in vivo, NSG mice; conditions: peripheral blood, three cycles
GBM flank xenografts = conditions: ISA27 alone; cited from earlier work
U87-MG cells [15] = conditions: in vitro; cited from earlier work
[16] = 25 μM TMZ, 5 μM nutlin3a, 24 hours

## CCOc1cc(C(C)(C)C)ccc1C1=N[C@@](C)(c2ccc(Cl)cc2)[C@@](C)(c2ccc(Cl)cc2)N1C(=O)N1CCN(CCCS(C)(=O)=O)CC1 [RG7112]
[1]
  Platelet production: decreased platelet production
[2]
  Platelet production: decreased platelet production

## COc1ccc(C2=N[C@@H](c3ccc(Cl)cc3)[C@@H](c3ccc(Cl)cc3)N2C(=O)N2CCNC(=O)C2)c(OC(C)C)c1 [nutlin3a]
[3]
  Relative potency of enantiomers: more potent enantiomer
[4]
  Nutlin3a levels in brain tumor tissues versus normal brain tissue: higher levels
GBM10 cells [5]
  GBM10 invasion: significantly inhibited
U87-MG cells [6]
  Early and late apoptotic/necrotic cells compared with control or TMZ alone: significant increases
GBM10 flank tumors
  MDM2 and p53 levels in tumors: increased
[7]
  Nutlin3a detected in bone marrow: low levels
U87-MG cells [8]; 5 μM nutlin3a, 25 μM TMZ, 72 hours
  Cell cycle arrest by cell cycle–specific markers (pRb S780, pHH3, TopoIIα): arrested in G0/G1
U87-MG cells [8]; [16]
  Levels of total p53, p53 (S15) and MDM2: increased
  p21 levels: increased
U87-MG cells [8]; 72 hours
  APE1 level: decreased
GBM10 cells [9]
  GBM10 migration: significantly inhibited
[10]; 100 mg/kg nutlin3a twice daily, 2 consecutive 5-day cycles
  Survival of mice with intracranial GBM tumors, single agent: did not increase survival
GBM10 cells [11]; 10 μM nutlin3a, 25 μM TMZ, 72 hours
  Cell cycle arrest by cell cycle–specific markers (pRb S780, pHH3, TopoIIα): arrested in G0/G1
GBM10 cells [11]; 200 μM TMZ, 2 μM nutlin3a, 24 hours
  MDM2 and p21 levels: significantly increased

## COc1ccc(C2=N[C@@H](c3ccc(Cl)cc3)[C@@H](c3ccc(Cl)cc3)N2C(=O)N2CCNC(=O)C2)c(OC(C)C)c1 [nutlin3]
[12]; NSG, mouse, in vivo, po
  Cmax: 20400 ng/mL and 37 µM
  Tmax: 1 h
  Vd/F: 0.113 L
  half-life: 4.5 h
[12]; racemic nutlin3, NSG mice
  Cl/F: 0.29 mL/min
[13]
  Nutlin3 in U87-MG flank xenografts: detected
U87-MG flank xenografts
  Tumor growth / tumor volume compared with vehicle: significantly slowed tumor growth

## Cn1nnc2c(C(N)=O)ncn2c1=O [TMZ, temozolomide]
GBM10 flank tumors
  p53 (S15) levels in tumors: increased
  MDM2 and p53 levels in tumors: increased
U87-MG cells [8]; [16]
  Levels of total p53, p53 (S15) and MDM2: increased
U87-MG cells [8]; 72 hours
  APE1 level: decreased
[14]; Day 30 and Day 43
  White and red blood cell counts compared with vehicle-treated mice: significant decrease
[14]; Day 30 only
  Platelets: significantly decreased
U87-MG flank xenografts
  Tumor growth / tumor volume compared with vehicle: significant decrease in tumor volume
[10]; 66 mg/kg TMZ once daily, 100 mg/kg nutlin3a, 2 cycles, p < 0.05
  Survival compared with vehicle or nutlin3a: significantly increased
[10]; three 5-day cycles
  Increase in survival compared with vehicle-treated mice: approximately 13%

## O=C1[C@@H]2CS[C@@]3(C(=O)Nc4ccccc43)N2C(=O)N1Cc1ccc(Cl)cc1 [ISA27]
GBM flank xenografts
  Growth of GBM flank xenografts: inhibited growth
U87-MG cells [15]
  Interaction with TMZ to kill U87-MG cells: synergized
